The text below walks through data of ChEMBL document CHEMBL3259616, “New Ianthelliformisamine derivatives as antibiotic enhancers against resistant Gram-negative bacteria” (J Med Chem, 2014).

The term MIC denotes the least concentration at which growth counts as inhibited. In general, IC50 refers to the point on the concentration scale where inhibition reaches its midpoint.

The test system of assay [1] is Klebsiella aerogenes. Description: Antibacterial activity against Enterobacter aerogenes EA289 assessed as inhibition of visible growth after 18 hrs incubation by standard broth dilution method. In kind it is functional. Particulars: EA289, 18 h. In short, it runs like this:
(§1)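 Broth microdilution per CA-SFM: inoculum 10^5 CFU in 200 μL Mueller–Hinton broth with 2-fold serial dilutions of compound; MIC = lowest concentration with no visible growth after 18 h at 37 °C. Independently repeated at least three times. Strains kept at −80 °C in 15% glycerol and grown routinely in MH broth at 37 °C.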

Another assay relates to Staphylococcus aureus. The experiment in a line: Antibacterial activity against Staphylococcus aureus DSM799 assessed as inhibition of visible growth after 18 hrs incubation by standard broth dilution method. Format: functional. Particulars: DSM799, 18 h. In outline: as §1
On the technique in general: Dilution methods test growth across graded concentrations, often in twofold steps.

In another assay the test system is Pseudomonas aeruginosa. The experiment in a line: Antibacterial activity against Pseudomonas aeruginosa PAO1 assessed as inhibition of visible growth after 18 hrs incubation by standard broth dilution method. In kind it is functional. Particulars: PAO1, 18 h. In outline: as §1
Assay [2] relates to Klebsiella pneumoniae. Description: Antibacterial activity against Klebsiella pneumoniae KPC2 ST258 assessed as inhibition of visible growth after 18 hrs incubation by standard broth dilution method. In kind it is functional. Particulars: KPC2, 18 h. In short, it runs like this: as §1
For assay [3], the system named is Klebsiella aerogenes. The experiment in a line: Inhibition of multidrug resistance efflux pump in Enterobacter aerogenes EA289 assessed as dose required to restore 2 ug/ml doxycycline-induced inhibition of visible growth after 18 hrs by standard broth dilution method. In short, it runs like this:
(§2)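 Broth microdilution in MH broth, inoculum 10^5 CFU in 200 μL, 2-fold serial dilutions of derivative with fixed antibiotic (2 μg/mL). Lowest derivative concentration giving complete inhibition of visible growth after 18 h at 37 °C recorded. Antibiotics dissolved in DMSO. Independently repeated at least three times.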

For assay [4], the system named is Pseudomonas aeruginosa PAO1. Description: Inhibition of multidrug resistance efflux pump in Pseudomonas aeruginosa PAO1 assessed as dose required to restore 2 ug/ml doxycycline-induced inhibition of visible growth after 18 hrs by standard broth dilution method. In short, it runs like this:
as §2

The subject of assay [5] is Klebsiella pneumoniae. Description: Inhibition of multidrug resistance efflux pump in Klebsiella pneumoniae KPC2 ST258 assessed as dose required to restore 2 ug/ml doxycycline-induced inhibition of visible growth after 18 hrs by standard broth dilution method. In short, it runs like this: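 Broth microdilution in Mueller-Hinton broth, CA-SFM recommendations. Inoculum 10^5 CFU in 200 μL containing 2-fold serial dilutions of derivative plus doxycycline at 2 μg/mL, 37 °C for 18 h. Antibiotics dissolved in DMSO, up to 5% v/v. Repeated independently at least three times.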

The subject of assay [6] is Pseudomonas aeruginosa PAO1. Description: Inhibition of multidrug resistance efflux pump in Pseudomonas aeruginosa PAO1 assessed as dose required to restore 2 ug/ml chloramphenicol-induced inhibition of visible growth after 18 hrs by standard broth dilution method. In short, it runs like this: as §2
For assay [7], the system named is Pseudomonas aeruginosa PAO1. Description: Inhibition of multidrug resistance efflux pump in Pseudomonas aeruginosa PAO1 assessed as dose required to restore 2 ug/ml cefepime-induced inhibition of visible growth after 18 hrs by standard broth dilution method. In short, it runs like this: as §2
Assay [8] is described as follows: Cytotoxicity against CHOK1 cells assessed as decrease in cell viability after 24 hrs by WST-1 assay. Format: cell-based. Particulars: Cricetulus griseus, CHO-K1, 24 h. In outline:
(§3)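 CHO-K1 (McCoy's 5A) and human fibroblasts (DMEM), both with 10% bovine calf serum, 2 mM glutamine, penicillin/streptomycin, 37 °C, 5% CO2. Seeded, left overnight, then exposed to various compound concentrations in triplicate for 24 h at 37 °C. Washed three times in PBS, 30 min in PBS with 10% WST-1, A450. Viability as % of medium-only control; IC50 by nonlinear regression.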

Assay [9] is described as follows: Cytotoxicity against human fibroblasts assessed as decrease in cell viability after 24 hrs by WST-1 assay. The following applies: Fibroblast. In kind it is cell-based. In short, it runs like this: as §3
(Tetrazolium dyes change colour on reduction, which living cells bring about.)

The structures appear in SMILES notation. Values after ≈ are worked out from the molar mass of the structure shown.

With `COc1c(Br)cc(/C=C/C(=O)NCCCCN)cc1Br`, the MIC in the assay on Klebsiella aerogenes [1], in the assay on Staphylococcus aureus, in the assay on Pseudomonas aeruginosa and with Klebsiella pneumoniae [2] was over 200 µM throughout. For the same molecule, the Activity (in the assay on Klebsiella aerogenes [3]; in assay [4]; with Klebsiella pneumoniae [5]) was over 100 µM throughout. For the same molecule, the inhibition entry in [4] is “Dose-dependent effect”.

On to `COc1c(Br)cc(/C=C/C(=O)NCCCNCCCCN)cc1Br.Cl.Cl`, for which the MIC in the assay with Klebsiella aerogenes [1] was 100 µM; in the assay on Staphylococcus aureus, over 200 µM; with Pseudomonas aeruginosa, over 200 µM; in the assay with Klebsiella pneumoniae [2], over 200 µM. The Activity with Klebsiella aerogenes [3] worked out at 25 µM; in assay [4], 12.5 µM; in the assay with Klebsiella pneumoniae [5], 3.12 µM; in [6], 200 µM; in [7] it was 0.8 µM. The inhibition entry in assay [4] was “Dose-dependent effect”. For the same molecule, the IC50 turned out to be 1660 µM in assay [8] and 129 µM in assay [9].

Consider `COc1c(Br)cc(/C=C/C(=O)NCCNCCNCCNCCN)cc1Br`, for which the MIC is 200 µM (≈ 101 µg/mL) with Klebsiella aerogenes [1], 50 µM (≈ 25.4 µg/mL) with Staphylococcus aureus, 100 µM (≈ 50.7 µg/mL) in the assay on Pseudomonas aeruginosa and over 200 µM in the assay with Klebsiella pneumoniae [2]. Moreover, the Activity turned out to be 12.5 µM in the assay on Klebsiella aerogenes [3]; 6.25 µM in assay [4]; 3.12 µM in the assay on Klebsiella pneumoniae [5]; 100 µM in assay [6]; 6.25 µM in assay [7]. The inhibition entry in [4] is “Dose-dependent effect”. For the same molecule, the values for the IC50 in assay [8] and in [9] were 573 µM and 237 µM, respectively.

Take `C[C@H]1c2cccc(O)c2C(=O)C2=C(O)[C@]3(O)C(=O)C(C(N)=O)=C(O)[C@@H](N(C)C)[C@@H]3[C@@H](O)[C@@H]21` [DOXYCYCLINE]: the MIC with Klebsiella aerogenes [1] is 56 µM (≈ 24.9 µg/mL); with Staphylococcus aureus it was under 3 µM; with Pseudomonas aeruginosa, 112 µM (≈ 49.8 µg/mL).

As for `COc1c(Br)cc(/C=C/C(=O)NCCCN2CCN(CCCN)CC2)cc1Br`, the MIC with Klebsiella aerogenes [1] is over 200 µM; in the assay on Staphylococcus aureus it was 6.25 µM (≈ 3.24 µg/mL); in the assay on Pseudomonas aeruginosa, over 200 µM; in the assay on Klebsiella pneumoniae [2], over 200 µM. The Activity in the assay with Klebsiella aerogenes [3] and in the assay on Klebsiella pneumoniae [5] was over 100 µM in each case.

Regarding `COc1c(Br)cc(/C=C/C(=O)NCCCNCCCNCCCNC(=O)/C=C/c2cc(Br)c(OC)c(Br)c2)cc1Br`, the MIC in the assay with Klebsiella aerogenes [1] amounted to 100 µM (≈ 82.4 µg/mL); in the assay with Staphylococcus aureus it was 12.5 µM (≈ 10.3 µg/mL); in the assay on Pseudomonas aeruginosa it was 25 µM (≈ 20.6 µg/mL); in the assay on Klebsiella pneumoniae [2], 12.5 µM (≈ 10.3 µg/mL). Moreover, the Activity in the assay with Klebsiella aerogenes [3] was determined as 12.5 µM; in assay [4], 3.12 µM; with Klebsiella pneumoniae [5] it was 12.5 µM; in assay [6], 12.5 µM; in [7], 1.6 µM. Besides, the inhibition entry in assay [4] was “Dose-dependent effect”. Further, the IC50 in [8] was 663 µM; in assay [9], 237 µM.

Consider `COc1c(Br)cc(/C=C/C(=O)NCCCOCCCCOCCCN)cc1Br`, for which the MIC in the assay on Klebsiella aerogenes [1], in the assay with Staphylococcus aureus, with Pseudomonas aeruginosa and in the assay with Klebsiella pneumoniae [2] was over 200 µM in each case. For the same molecule, the Activity (in the assay with Klebsiella aerogenes [3]; in assay [4]; in the assay with Klebsiella pneumoniae [5]) was over 100 µM each time. Besides, in assay [4], the inhibition result was “Dose-dependent effect”.

With `COc1c(Br)cc(/C=C/C(=O)NCCCNCCCCNCCCN)cc1Br` [IANTHELLIFORMISAMINE A], the MIC is over 200 µM in the assay with Klebsiella aerogenes [1], 200 µM (≈ 104 µg/mL) with Staphylococcus aureus, 200 µM (≈ 104 µg/mL) in the assay on Pseudomonas aeruginosa and over 200 µM in the assay with Klebsiella pneumoniae [2]. Further, the Activity with Klebsiella aerogenes [3] was over 100 µM; in assay [4] it was 12.5 µM; in the assay with Klebsiella pneumoniae [5], over 100 µM. Further, the inhibition entry in assay [4] is “Dose-dependent effect”.

As to `COc1c(Br)cc(/C=C/C(=O)NCCCCNCCCN)cc1Br.Cl.Cl`, the MIC with Klebsiella aerogenes [1] is over 200 µM; in the assay with Staphylococcus aureus, 200 µM; in the assay with Pseudomonas aeruginosa, 200 µM; in the assay with Klebsiella pneumoniae [2], over 200 µM. Besides, the Activity in the assay with Klebsiella aerogenes [3] is 6.25 µM; in [4] it was 3.12 µM; in the assay on Klebsiella pneumoniae [5] it was 3.12 µM; in assay [6], 100 µM; in [7], 3.12 µM. For the same molecule, the inhibition result in assay [4] is “Dose-dependent effect”. The IC50 is 108 µM in [8] and 33 µM in assay [9].

Take `COc1c(Br)cc(/C=C/C(=O)NCCCN2CCCC2)cc1Br`: the minimum inhibitory concentration (MIC) in the assay with Klebsiella aerogenes [1], in the assay with Staphylococcus aureus, in the assay on Pseudomonas aeruginosa and in the assay with Klebsiella pneumoniae [2] was over 200 µM each time. In addition, the Activity with Klebsiella aerogenes [3] is over 100 µM; in [4], 25 µM; with Klebsiella pneumoniae [5], over 100 µM. Also, the inhibition entry in assay [4] was “Dose-dependent effect”.

For `COc1c(Br)cc(/C=C/C(=O)NCCNCCNCCN)cc1Br`, the MIC in the assay on Klebsiella aerogenes [1], in the assay on Staphylococcus aureus, with Pseudomonas aeruginosa and with Klebsiella pneumoniae [2] was over 200 µM in each case. For the same molecule, the Activity (in the assay with Klebsiella aerogenes [3]; in assay [4]; in the assay on Klebsiella pneumoniae [5]) was over 100 µM throughout. In addition, the inhibition result in [4] is “Dose-dependent effect”.

As for `COc1c(Br)cc(/C=C/C(=O)NCCCN2CCOCC2)cc1Br`, the MIC in the assay with Klebsiella aerogenes [1], in the assay with Staphylococcus aureus, in the assay on Pseudomonas aeruginosa and in the assay with Klebsiella pneumoniae [2] was over 200 µM in each case. Also, the Activity (in the assay on Klebsiella aerogenes [3]; in assay [4]; in the assay on Klebsiella pneumoniae [5]) was over 100 µM throughout. Further, the inhibition result in assay [4] was “Dose-dependent effect”.

On to `COc1c(Br)cc(/C=C/C(=O)NCCCN)cc1Br`, for which the MIC with Klebsiella aerogenes [1] was over 200 µM; with Staphylococcus aureus, over 200 µM; in the assay with Pseudomonas aeruginosa, 100 µM (≈ 39.2 µg/mL); in the assay with Klebsiella pneumoniae [2] it was over 200 µM. Besides, the Activity in the assay on Klebsiella aerogenes [3] is over 100 µM; in [4], 100 µM; in the assay on Klebsiella pneumoniae [5], 100 µM. Besides, the inhibition entry in [4] was “Dose-dependent effect”.

`COc1c(Br)cc(/C=C/C(=O)NCCN)cc1Br`: the MIC in the assay on Klebsiella aerogenes [1], with Staphylococcus aureus, in the assay on Pseudomonas aeruginosa and in the assay with Klebsiella pneumoniae [2] was over 200 µM each time. Also, the Activity was over 100 µM in the assay on Klebsiella aerogenes [3], over 100 µM in assay [4] and 50 µM in the assay on Klebsiella pneumoniae [5]. The inhibition result in [4] is “Dose-dependent effect”.

For the molecule `O=C(N[C@H](CO)[C@H](O)c1ccc([N+](=O)[O-])cc1)C(Cl)Cl` [CHLORAMPHENICOL], the MIC in the assay on Klebsiella aerogenes [1] and in the assay on Pseudomonas aeruginosa was over 200 µM throughout.

In the case of `COc1c(Br)cc(/C=C/C(=O)NCCCCCN)cc1Br`, the MIC in the assay with Klebsiella aerogenes [1], with Staphylococcus aureus, with Pseudomonas aeruginosa and with Klebsiella pneumoniae [2] was over 200 µM in each case. The Activity with Klebsiella aerogenes [3] was over 100 µM; in assay [4] it was over 100 µM; in the assay on Klebsiella pneumoniae [5] it was 6.25 µM. In assay [4], the inhibition result was “Dose-dependent effect”.

`CO/N=C(\C(=O)N[C@@H]1C(=O)N2C(C(=O)[O-])=C(C[N+]3(C)CCCC3)CS[C@H]12)c1csc(N)n1` [CEFEPIME]: the MIC in the assay on Klebsiella aerogenes [1] worked out at 52 µM (≈ 25 µg/mL); in the assay with Pseudomonas aeruginosa, 26 µM (≈ 12.5 µg/mL).

For `COc1c(Br)cc(/C=C/C(=O)NCCCN(C)CCCN)cc1Br`, the MIC in the assay on Klebsiella aerogenes [1] was over 200 µM; in the assay on Staphylococcus aureus, over 200 µM; with Pseudomonas aeruginosa, 200 µM (≈ 92.6 µg/mL); with Klebsiella pneumoniae [2] it was over 200 µM. Moreover, the results for the IC50 in assay [8] and in assay [9] were 174 µM and 24 µM, respectively.
